# How the values were obtained:
# Escherichia coli [1] = test: In vitro antibacterial activity against Escherichia coli Juhl; assay type: functional
# Summary of the method: (§1)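 MICs were determined by agar dilution on brain heart infusion agar, with an inoculum of 10⁴ cfu/spot. Strains were either clinical isolates kept frozen in a culture collection or ATCC strains.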
# Escherichia coli [2] = test: In vitro antibacterial activity against Escherichia coli SS; assay type: functional; summary of the method: as §1
# Isoleucine--tRNA ligase = Isoleucine--tRNA ligase (Escherichia coli K-12, UniProt P00956); test: Inhibitory activity against Isoleucyl-tRNA synthetase
# Summary of the method: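 Isoleucyl-tRNA synthetase was isolated from Escherichia coli and purified to homogeneity. IC50 values were measured by the ATP-pyrophosphate exchange assay.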
# [3] = system: Staphylococcus epidermidis; test: In vitro antibacterial activity against Staphylococcus epidermidis 3519; assay type: functional; summary of the method: as §1
# Staphylococcus aureus = test: In vitro antibacterial activity against Staphylococcus aureus ATCC […]; assay type: functional; summary of the method: as §1
# Streptococcus pyogenes = test: In vitro antibacterial activity against Streptococcus pyogenes EES 61; assay type: functional; summary of the method: as §1
# Streptococcus agalactiae = test: In vitro antibacterial activity against Streptococcus agalactiae CMX 508; assay type: functional; summary of the method: as §1
# [4] = Escherichia coli, read-out: MIC
# [5] = Streptococcus pyogenes, read-out: MIC
# Chain of Isoleucine--tRNA ligase (P00956 whole entry): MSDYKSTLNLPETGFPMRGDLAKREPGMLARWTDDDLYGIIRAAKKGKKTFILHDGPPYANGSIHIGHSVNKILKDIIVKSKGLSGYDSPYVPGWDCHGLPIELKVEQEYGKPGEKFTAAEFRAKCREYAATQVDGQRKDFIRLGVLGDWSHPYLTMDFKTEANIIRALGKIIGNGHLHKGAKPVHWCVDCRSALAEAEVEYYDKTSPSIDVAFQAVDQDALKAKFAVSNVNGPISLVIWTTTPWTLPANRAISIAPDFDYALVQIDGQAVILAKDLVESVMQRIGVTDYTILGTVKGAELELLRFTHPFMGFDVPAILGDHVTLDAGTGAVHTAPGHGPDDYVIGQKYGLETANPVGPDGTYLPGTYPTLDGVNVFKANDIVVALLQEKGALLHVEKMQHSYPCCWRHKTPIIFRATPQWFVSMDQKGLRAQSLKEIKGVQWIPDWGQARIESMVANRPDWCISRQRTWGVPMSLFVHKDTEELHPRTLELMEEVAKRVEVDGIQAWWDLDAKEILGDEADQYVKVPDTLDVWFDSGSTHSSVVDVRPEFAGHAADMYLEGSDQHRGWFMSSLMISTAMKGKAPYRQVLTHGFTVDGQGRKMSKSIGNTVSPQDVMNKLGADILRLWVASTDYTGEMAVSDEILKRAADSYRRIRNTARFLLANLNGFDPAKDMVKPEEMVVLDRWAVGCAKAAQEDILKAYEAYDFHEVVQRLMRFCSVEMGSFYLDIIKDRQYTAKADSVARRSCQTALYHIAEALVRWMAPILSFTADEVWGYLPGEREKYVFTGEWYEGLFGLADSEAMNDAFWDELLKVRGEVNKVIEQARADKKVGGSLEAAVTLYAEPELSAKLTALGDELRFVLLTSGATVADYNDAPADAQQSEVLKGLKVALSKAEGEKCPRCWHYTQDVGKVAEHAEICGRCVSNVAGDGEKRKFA
SMILES,MIC (Escherichia coli [1]),MIC (Escherichia coli [2]; [4]),IC50 (Isoleucine--tRNA ligase),MIC [3],MIC (Staphylococcus aureus),MIC (Streptococcus pyogenes; [5]),MIC (Streptococcus agalactiae),MIC (Escherichia coli [2]),MIC (Streptococcus pyogenes)
C[C@H]([C@@H]1O[C@H]1CC1CO[C@@H](Cc2ccoc2)[C@H](O)[C@@H]1O)[C@H](C)O (some centres undefined),> 100 mg/L,100 mg/L,> 1230 µM,> 100 mg/L,> 100 mg/L,> 100 mg/L,> 100 mg/L,,
CCCC[S+]([O-])/C=C(\C)C[C@@H]1OCC(C[C@@H]2O[C@H]2[C@@H](C)[C@H](C)O)[C@@H](O)[C@H]1O (stereo in doubt; 14),,,171 µM,,,,,100 mg/L,>100 mg/L
CCCC[S+]([O-])/C=C(\C)C[C@@H]1OCC(C[C@@H]2O[C@H]2[C@@H](C)[C@H](C)O)[C@@H](O)[C@H]1O (stereo in doubt; 15),> 100 mg/L,100 mg/L,> 989 µM,> 100 mg/L,> 100 mg/L,100 mg/L,> 100 mg/L,,
C/C(=C/Sc1ccccc1)C[C@@H]1OC[C@H](C[C@@H]2O[C@H]2[C@@H](C)[C@H](C)O)[C@@H](O)[C@H]1O,> 100 mg/L,12.5 mg/L,46.5 µM,50 mg/L,25 mg/L,12.5 mg/L,50 mg/L,,
COC(=O)CCCCCCCCOC(=O)/C=C(\C)C[C@@H]1OCC(C[C@@H]2O[C@H]2[C@@H](C)[C@H](C)O)[C@@H](O)[C@H]1O (some centres undefined),50 mg/L,0.05 mg/L,1.17 µM,0.39 mg/L,0.2 mg/L,0.1 mg/L,0.78 mg/L,,
CCCCS/C=C(\C)C[C@@H]1OCC(C[C@@H]2O[C@H]2[C@@H](C)[C@H](C)O)[C@@H](O)[C@H]1O (some centres undefined),> 100 mg/L,0.78 mg/L,5.4 µM,0.78 mg/L,1.56 mg/L,0.78 mg/L,3.1 mg/L,,
COC(=O)CCCCCCCCOC/C=C(\C)C[C@@H]1OCC(C[C@@H]2O[C@H]2[C@@H](C)[C@H](C)O)[C@@H](O)[C@H]1O (some centres undefined),> 100 mg/L,12.5 mg/L,1.7 µM,> 100 mg/L,> 100 mg/L,100 mg/L,> 100 mg/L,,
CCCCSC/C=C(\C)C[C@@H]1OCC(C[C@@H]2O[C@H]2[C@@H](C)[C@H](C)O)[C@@H](O)[C@H]1O (some centres undefined),> 100 mg/L,50 mg/L,390 µM,> 100 mg/L,> 100 mg/L,100 mg/L,> 100 mg/L,,
COC(=O)CCCCCCCCSC/C=C(\C)C[C@@H]1OCC(C[C@@H]2O[C@H]2[C@@H](C)[C@H](C)O)[C@@H](O)[C@H]1O (some centres undefined),> 100 mg/L,25 mg/L,18.4 µM,> 100 mg/L,100 mg/L,50 mg/L,> 100 mg/L,,

# Further lines, results first:
MIC (Escherichia coli [1]),MIC (Escherichia coli [2]; [4]),IC50 (Isoleucine--tRNA ligase),MIC [3],MIC (Staphylococcus aureus),MIC (Streptococcus pyogenes; [5]),MIC (Streptococcus agalactiae),MIC (Escherichia coli [2]),MIC (Streptococcus pyogenes),SMILES
> 100 mg/L,100 mg/L,744 µM,> 100 mg/L,> 100 mg/L,> 100 mg/L,> 100 mg/L,,,CCCCS/C=C(/C)C[C@@H]1OCC(C[C@@H]2O[C@H]2[C@@H](C)[C@H](C)O)[C@@H](O)[C@H]1O (some centres undefined)
100 mg/L,0.2 mg/L,0.494 µM,0.39 mg/L,0.2 mg/L,0.39 mg/L,3.1 mg/L,,,C/C(=C\C(=O)c1ccccc1)C[C@@H]1OCC(C[C@@H]2O[C@H]2[C@@H](C)[C@H](C)O)[C@@H](O)[C@H]1O (some centres undefined)
> 100 mg/L,1.56 mg/L,11 µM,6.2 mg/L,3.1 mg/L,3.1 mg/L,6.2 mg/L,,,C/C(=C\Sc1ccccc1)C[C@@H]1OC[C@H](C[C@@H]2O[C@H]2[C@@H](C)[C@H](C)O)[C@@H](O)[C@H]1O
> 100 mg/L,> 100 mg/L,> 774 µM,> 100 mg/L,> 100 mg/L,> 100 mg/L,> 100 mg/L,,,COC(=O)CCCCCCCCOC(=O)CC(=O)C[C@@H]1OCC(C[C@@H]2O[C@H]2[C@@H](C)[C@H](C)O)[C@@H](O)[C@H]1O (some centres undefined)
> 100 mg/L,12.5 mg/L,51.7 µM,100 mg/L,100 mg/L,50 mg/L,> 100 mg/L,,,CCCCOC/C=C(\C)C[C@@H]1OCC(C[C@@H]2O[C@H]2[C@@H](C)[C@H](C)O)[C@@H](O)[C@H]1O (some centres undefined)
> 100 mg/L,> 100 mg/L,181 µM,> 100 mg/L,> 100 mg/L,25 mg/L,> 100 mg/L,,,CCCCS(=O)(=O)/C=C(\C)C[C@@H]1OCC(C[C@@H]2O[C@H]2[C@@H](C)[C@H](C)O)[C@@H](O)[C@H]1O (some centres undefined)
> 100 mg/L,25 mg/L,794 µM,100 mg/L,100 mg/L,6.2 mg/L,100 mg/L,,,C[C@H]([C@@H]1O[C@H]1CC1CO[C@@H](CC2=CC(=O)OC2)[C@H](O)[C@@H]1O)[C@H](C)O (some centres undefined)
> 100 mg/L,6.2 mg/L,14.8 µM,1.56 mg/L,1.56 mg/L,1.56 mg/L,> 100 mg/L,,,CSC(CCCCCCCCCC(=O)/C=C(\C)C[C@@H]1OCC(C[C@@H]2O[C@H]2[C@@H](C)[C@H](C)O)[C@@H](O)[C@H]1O)(SC)SC (some centres undefined)
> 100 mg/L,0.2 mg/L,0.191 µM,0.1 mg/L,0.1 mg/L,0.1 mg/L,0.78 mg/L,,,C/C(=C\C(=O)OCCCCCCCCC(=O)[O-])C[C@@H]1OCC(C[C@@H]2O[C@H]2[C@@H](C)[C@H](C)O)[C@@H](O)[C@H]1O.[Na+] (some centres undefined)
50 mg/L,0.05 mg/L,3.32 µM,0.39 mg/L,0.39 mg/L,0.1 mg/L,3.1 mg/L,,,COC(=O)CCCCCCCCCC(=O)/C=C(\C)C[C@@H]1OCC(C[C@@H]2O[C@H]2[C@@H](C)[C@H](C)O)[C@@H](O)[C@H]1O (some centres undefined)

# Source: ChEMBL document CHEMBL1124316, “Synthesis and activity of nonhydrolyzable pseudomonic acid analogues” (J Med Chem, 1989)
